The list is not random: actives were taken first. Their share in the collection is about 3.5%.
PAFAH2 FP inh: PAFAH2 enzyme inhibitors, primary screen, biochemical, fluorescence polarization, human; 340,000 compounds, 0.99% hits; AID 492956, 2010; Platelet-activating factor acetylhydrolase 2, cytoplasmic (Homo sapiens), Q99487; recombinant PAFAH2, FP-rhodamine activity probe; inhibition, % at 3.39 µM;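 active means inhibition above the mean over all tested compounds plus 3 SD, cut at about 30% in these data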;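 further: inhibitors block probe labeling of enzyme so polarization drops; 0% = enzyme with DMSO and 100% = wells lacking PAFAH2 protein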
PAFAH1B2 inh: PAFAH1B2 enzyme inhibitors, primary screen, biochemical, fluorescence polarization, human; Platelet-activating factor acetylhydrolase IB subunit alpha2 (Homo sapiens), P68402; recombinant PAFAH1B2, FP-rhodamine activity probe; inhibition, % at 3.39 µM; 340,000 compounds, 1.2% hits; AID 492953, 2010;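 active means inhibition above the mean of all tested compounds plus 3 SD, cut at about 24% in these data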;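 further: 0% = enzyme with DMSO and 100% = wells lacking PAFAH1B2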
PREPL inh: PREPL enzyme inhibitors, primary screen, biochemical, fluorescence polarization | Prolyl endopeptidase-like (Homo sapiens), Q4J6C6 | recombinant PREPL, fluorescence polarization activity-based probe | inhibition, % at 5.96 µM | 320,000 compounds, 0.68% hits;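 further: 0% = enzyme with DMSO and 100% = wells lacking enzyme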
pPAFAH FP inh: pPAFAH enzyme inhibitors, primary screen, biochemical, fluorescence polarization, human. Platelet-activating factor acetylhydrolase (Homo sapiens), Q13093. recombinant pPAFAH, FP-rhodamine probe fluorescence polarization. inhibition, % at 3.39 µM. 330,000 compounds, 1.5% hits. AID 463082, 2010;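 active means inhibition above the mean inhibition across the screen plus 3 SD, cut at about 25% in these data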;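 further: inhibitors block binding of the rhodamine activity-based probe so polarization drops; 0% = enzyme with DMSO and 100% = wells lacking pPAFAH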
Target sequence (Q13093 whole entry, looked up): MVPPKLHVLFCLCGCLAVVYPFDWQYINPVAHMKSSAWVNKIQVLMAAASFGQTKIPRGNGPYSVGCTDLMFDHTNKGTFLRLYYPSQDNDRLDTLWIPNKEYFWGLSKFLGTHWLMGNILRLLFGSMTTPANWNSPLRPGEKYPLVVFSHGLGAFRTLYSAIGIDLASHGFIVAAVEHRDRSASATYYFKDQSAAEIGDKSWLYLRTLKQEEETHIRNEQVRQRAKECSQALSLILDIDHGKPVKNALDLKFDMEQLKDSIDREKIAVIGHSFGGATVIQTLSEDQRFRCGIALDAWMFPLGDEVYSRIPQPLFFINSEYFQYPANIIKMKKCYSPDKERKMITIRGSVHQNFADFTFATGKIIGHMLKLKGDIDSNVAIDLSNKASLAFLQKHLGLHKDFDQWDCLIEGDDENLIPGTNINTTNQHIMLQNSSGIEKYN
PAFAH1B3 inh: PAFAH1B3 enzyme inhibitors, primary screen, biochemical, fluorescence polarization, human; Platelet-activating factor acetylhydrolase IB subunit alpha1 (Homo sapiens), Q15102; recombinant PAFAH1B3, FP-rhodamine probe; 340,000 compounds, 0.28% hits; inhibition, % at 3.39 µM;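 active means inhibition above the screen-wide average of all tested compounds plus 3 SD, cut at about 25% in these data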;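 further: 0% = enzyme with DMSO only and 100% = wells lacking PAFAH1B3 protein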
Apaf1 inhib: inhibitors of human Apaf-1 apoptosome, primary screen, biochemical, DEVD-Rh110 fluorescence, uHTS; Apoptotic protease-activating factor 1 (Homo sapiens), O14727; reconstituted apoptosome caspase-3 activity; inhibition, % at 20 µM; 330,000 compounds, 0.71% hits; active means inhibition of at least 40% at 20 µM;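 further: plate controls were DMSO wells for no effect and DEVD-CHO caspase inhibitor wells for full effect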
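Material: reconstituted apoptosome with Apaf-1, cytochrome c, caspase-9, procaspase-3, dATP; medium: pH 7.5 Hepes buffer with CHAPS, BSA, DTT; also added: cytochrome c and DEVD-Rh110 substrate; timing: 30 min plus 50 min, RT; signal: Rh110 fluorescence intensity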
PREPL confirm: human PREPL enzyme inhibitors, confirmation, biochemical, fluorescence polarization. inhibition, % at 5.96 µM. recombinant PREPL, fluorescence polarization activity probe. shares compounds with PREPL inh. 2,000 compounds, 67% hits;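 further: 0% = protein with DMSO and 100% = wells lacking protein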
An asterisk follows results filed as active; x = no result given; ! = not confirmed by another sample. Unless noted, no stated cut-off is given here; in the data, active means inhibition above about 43%; inactive means the rest.

SMILES	PAFAH2 FP inh	PAFAH1B2 inh	PREPL inh	pPAFAH FP inh	PAFAH1B3 inh	Apaf1 inhib	PREPL confirm
CCc1sc(C(=O)N2CCN(c3ncccn3)CC2)cc1Br	6	1	1	2	0	1	x
COc1ccc(CCNC(=O)CSc2nnc(CNc3ccc(Cl)cc3)o2)cc1OC	5	5	-5	-5	2	7	x
Cc1cc(OCC(=O)NCc2ccncc2)c2c(C)cc(=O)oc2c1	-9	5	17	0	10	10	x
CN(C)c1ccc(C(CNC(=O)COc2ccc(Cl)cc2)N2CCCC2)cc1 (centres undefined)	-3	6	67*	2	2	11	53*
Cc1ccccc1OCC(O)Cn1c(=N)n(CCN2CCOCC2)c2ccccc21 (centres undefined)	2	7	56*	1	24	18	45*!
CCOc1ccc(CCN2C(=S)N([C@@H](CC(C)C)CN3CCCC3CN3C(=S)NC[C@@H]3CC(C)C)C[C@@H]2Cc2ccc(O)cc2)cc1 (some centres undefined)	-14	4	x	x	1	x	x
NCCSc1c(-c2ccc(Cl)cc2)[nH]c2ccccc12	-2	2	46*	0	6	8	39
COc1ccc(C2CC(C(F)(F)F)n3nc(C(=O)Nc4ccc5c(c4)OCO5)cc3N2)cc1 (centres undefined)	7	-3	49*	10	-6	1	38
CCOc1ccc(-c2c(=O)n(OCc3ccccn3)c3ccccc3[n+]2[O-])cc1	4	0	68*	4	4	0	50*
COc1cc(C2NC(=S)NC(C)=C2C(=O)OC(C)C)ccc1OC(C)C (centres undefined)	2	6	-4	-1	5	3	x
CC(C)C(=O)O/N=C1\CCS(=O)(=O)c2sccc21	21	-2	21	4	1	-2	x
COc1cccc(NC(=S)N2CCN(c3ccc([N+](=O)[O-])cc3)CC2)c1	3	1	-7	4	10	10	x
O=C(NCc1ccco1)c1ccc(F)c(S(=O)(=O)N2CCCCC2)c1	1	2	61*	-4	7	6	7
CCCCn1c(/C=C/c2ccco2)nc2ccccc21	4	-1	-3	16	0	24	x
Cn1nc(-c2ccc(Cl)cc2)nc2c(=O)n(C)c(=O)nc1-2	x	x	44*	5	x	99*	60*
Cc1c(CCOC(=O)C23CC4CC(CC(C)(C4)C2)C3)sc[n+]1CC(=O)c1ccccc1	-2	6	48*	1	14	19	44*
Cc1ccc(N2C(=O)C3CCC(C)(C2=O)C3(C)C)cc1 (centres undefined)	8	-2	0	-1	0	-23	x
Cn1nc([N+](=O)[O-])c(C(C#N)c2ccccn2)c(Cl)c1=O (centres undefined)	2	-2	2	-1	0	-6	x
N#CCC(=O)Nc1ccc(C(=O)OCC(=O)c2c[nH]c3ccccc23)cc1	-11	-11	-25	-14	-20	-16	x
O=c1c2ccccc2sc2ccc(NCCCN3CCOCC3)cc12	7	-11	45*	16	9	28	35
COc1ccc(Cc2nc3ccc(C(=O)NCCc4ccccn4)cc3o2)cc1OC	-3	9	2	-5	5	5	x
Cc1sc2ncnc(N/N=C/c3ccccc3O)c2c1C	13	4	66*	7	18	x	65*
CCN1CCN(c2cc(C)c3cc(NC(=O)c4ccc5c(c4)OCO5)ccc3n2)CC1	0	0	44*	10	3	18	20
CCn1c(SCC(=O)N2CCc3ccccc3C2)nc2sc(C)c(C)c2c1=O	-5	5	44*	-1	1	32	42

Assay outcomes deposited in PubChem BioAssay by several laboratories.
